Assays:
in vitro [1] = conditions: male, mouse, tissue homogenate, pH 6
in vitro [2] = conditions: male, BPHL knock-out, mouse, tissue homogenate, pH 6
Caco-2 cell monolayers = test: Transepithelial transport across Caco-2 cell monolayers; conditions: AP-BL
[3] = In situ single-pass intestinal perfusion; conditions: male, BALB/c, mouse, other: in situ single-pass intestinal (jejunal) perfusion, pH 6
[4] = system: Wild-type mice intestinal tissue homogenates; conditions: mouse, tissue homogenate, pH 6
pepsin = pepsin (Sus scrofa, UniProt P00791); test: Hydrolysis in pH 1.2 SGF with pepsin; format: in vitro ADME; conditions: 37 °C, stable = no decrease in area by HPLC after 2 h
mouse jejunum = test: In situ single-pass intestinal perfusion; conditions: mouse proximal jejunum, 0.1 mM, pH 6.0
hPEPT1 = molecular target: T1, hPEPT1 (Homo sapiens, UniProt P46059); test: Uptake in Xenopus laevis oocytes expressing hPEPT1; format: cell-based; conditions: 50 μM, pH 6.0, 30 min, room temperature
T1 sequence (P46059 1-708): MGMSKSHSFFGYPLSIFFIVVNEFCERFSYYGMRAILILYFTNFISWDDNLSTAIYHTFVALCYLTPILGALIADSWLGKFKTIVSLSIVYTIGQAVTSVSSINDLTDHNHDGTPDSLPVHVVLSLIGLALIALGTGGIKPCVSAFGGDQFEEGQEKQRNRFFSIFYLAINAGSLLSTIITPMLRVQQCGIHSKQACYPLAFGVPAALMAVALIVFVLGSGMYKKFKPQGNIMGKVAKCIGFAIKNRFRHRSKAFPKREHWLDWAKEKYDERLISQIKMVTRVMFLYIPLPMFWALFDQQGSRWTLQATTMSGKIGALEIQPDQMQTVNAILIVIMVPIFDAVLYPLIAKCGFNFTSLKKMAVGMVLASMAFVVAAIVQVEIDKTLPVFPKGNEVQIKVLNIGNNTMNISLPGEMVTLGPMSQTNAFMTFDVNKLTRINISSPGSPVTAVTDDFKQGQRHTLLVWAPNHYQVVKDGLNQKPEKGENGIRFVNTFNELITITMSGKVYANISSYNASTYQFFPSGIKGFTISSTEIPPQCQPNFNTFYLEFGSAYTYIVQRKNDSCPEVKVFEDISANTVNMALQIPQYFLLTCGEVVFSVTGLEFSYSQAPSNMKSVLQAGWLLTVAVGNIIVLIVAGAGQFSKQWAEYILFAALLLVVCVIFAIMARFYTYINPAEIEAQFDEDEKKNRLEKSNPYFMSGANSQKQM
Outline: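 Oocytes injected with hPEPT1 cRNA, with water-injected oocytes as controls. Uptake at room temperature, pH 6.0, in modified Barth's solution (96 mM NaCl, 10 mM HEPES), 50 μM for 30 min; time course up to 3 h; 50–5000 μM for 3 h. Gly-Sar (1, 20 mM) competition expressed as % of uptake without Gly-Sar. Mean ± SEM, 8–13 experiments.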

[5] = Chemical stability in buffers at 37 °C
HepG2 cell homogenates = test: Hydrolysis in HepG2 cell homogenates; format: in vitro ADME, human; conditions: HepG2 Cell homogenates (pH 6.0), 500 μg/mL protein, 37 °C
Caco-2 cells = test: Intracellular accumulation into Caco-2 cells after transport study; format: in vitro ADME, Human; conditions: Caco-2 cell lysate after 2 h transport study with the prodrug
[6] = system: BPHL knock-out mice intestinal tissue homogenates; conditions: mouse, tissue homogenate, pH 6
Caco-2 cell homogenates = test: Hydrolysis in Caco-2 cell homogenates; format: in vitro ADME, Human; conditions: Caco-2 Cell homogenates (pH 6.0), 500 μg/mL protein, 37 °C
pancreatin = test: Hydrolysis in buffers / SIF with pancreatin; format: in vitro ADME
[7] = given as the ethyl ester prodrug oseltamivir; cited from earlier work

pepsin, sequence (P00791 60-385): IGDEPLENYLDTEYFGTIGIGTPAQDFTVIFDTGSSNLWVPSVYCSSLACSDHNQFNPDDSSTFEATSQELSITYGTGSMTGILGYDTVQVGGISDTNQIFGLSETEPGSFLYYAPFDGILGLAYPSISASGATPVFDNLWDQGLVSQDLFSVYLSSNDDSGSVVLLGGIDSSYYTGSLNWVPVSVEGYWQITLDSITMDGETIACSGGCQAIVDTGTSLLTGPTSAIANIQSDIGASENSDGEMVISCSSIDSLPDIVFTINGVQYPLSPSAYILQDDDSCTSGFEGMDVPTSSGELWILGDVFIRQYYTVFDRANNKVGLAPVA

Compound `CC(C)[C@H](N)C(=O)OCCOCn1cnc2c(=O)[nH]c(N)nc21` [valacyclovir] has a half-life (in vitro [1]) of 1.58 h and a half-life (in vitro [2]) of 3.12 h.
For `COCCc1ccc(OCC(O)CNC(C)C)cc1` (centres unmarked) [metoprolol], the “Papp relative to that of the prodrug GOC-ISP-Val” value (Caco-2 cell monolayers; 0.2 mM) was 1.7 times higher and the Papp at 1.5 h, 0.1 mM [3] was 53.8 ± 16.8 ×10⁻⁶ cm/s.
In the case of `CCC(CC)O[C@@H]1C=C(C(=O)O)C[C@H](NC(=N)N)[C@H]1NC(C)=O` [GOC], the “Apparent permeability (Papp)” value (Caco-2 cell monolayers; apical pH 6.0 / basolateral pH 7.4, 37 °C) is reported as 7.98±4.61 x 10^−7 cm/s, the “Half-life (t1/2)” value [4] is reported as “stable ^b” and the “Half-life (t1/2)” value (pepsin) is reported as “stable ^b”. The “Effective permeability (Peff)” value (mouse jejunum) was “approximately zero”, the “Uptake in hPEPT1 cRNA-injected oocytes versus water-injected control oocytes” value (hPEPT1) was “no increase in uptake” and the “Half-life (t1/2)” value ([5]; pH 1.2 SGF without pepsin, 0.2 mM, stable = no decrease in area by HPLC after 2 h) was “stable ^b”. The “Half-life (t1/2)” value ([5]; pH 4.5 Acetate buffer) was “stable ^b”, the “Half-life (t1/2)” value ([5]; pH 5.5 Acetate buffer) was “stable ^b” and the “Half-life (t1/2)” value ([5]; pH 6.0 MES buffer) was “stable ^b”. For the same compound, the “Half-life (t1/2)” value ([5]; pH 7.4 Phosphate buffer) was “stable ^b”, the “Half-life (t1/2)” value (HepG2 cell homogenates) was “stable ^b” and the “Amount in cells (share of accumulated species after GOC-ISP-Val transport study)” value (Caco-2 cells) was 49.2%. The “Half-life (t1/2)” value [6] was “stable ^b”, the “Half-life (t1/2)” value (Caco-2 cell homogenates) was “stable ^b” and the “Half-life (t1/2)” value (pancreatin; pH 4.5 Acetate buffer with pancreatin) was “stable ^b”. The “Half-life (t1/2)” value (pancreatin; pH 5.5 Acetate buffer with pancreatin) was “stable ^b”, the “Half-life (t1/2)” value (pancreatin; pH 6.0 MES buffer with pancreatin) was “stable ^b” and the “Half-life (t1/2)” value (pancreatin; pH 6.8 SIF with pancreatin) was “stable ^b”.
For `CCC(CC)O[C@@H]1C=C(C(=O)O)C[C@H](N)[C@H]1NC(C)=O` [oseltamivir carboxylate], the Oral bioavailability [7] is given as “about 80%”.

— article PMC4857762 (Journal of pharmaceutical sciences, 2016)
